Data: ChEMBL document CHEMBL1142287, “Anti-Pneumocystis carinii and antiplasmodial activities of primaquine-derived imidazolidin-4-ones” (Bioorg Med Chem Lett, 2008)

Assays:
[1] = tested on: Pneumocystis carinii; assay: Antimicrobial activity against Pneumocystis carinii assessed as ATP levels after 72 hrs by luciferase assay; format: functional, organism-based
In short: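 P. carinii organism preparations screened before use for microbial contamination, ATP content, karyotype and host cell content. Compounds incubated with organisms for 72 h, then ATP measured as relative light units. Each concentration tested in triplicate wells and averaged, with triplicate runs using separate organism isolation batches. Activity averaged from at least three determinations.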

[2] = tested on: Plasmodium falciparum; assay: Antiplasmodial activity against chloroquine-resistant Plasmodium falciparum W2; format: functional, organism-based
In short: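 Parasite development assay against P. falciparum W2, run by the authors' earlier method. Values in μM, each the average of at least three determinations.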

[3] = Half life of hydrolysis in buffer at pH 7.4; format: ADME
In short: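 Hydrolytic stability followed in pH 7.4 buffer at 37 °C; half-life derived from the decay.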

COc1cc(NC(C)CCCN2C(=O)C(Cc3ccccc3)NC2c2ccccc2C)c2ncccc2c1 (stereo in doubt; 2m1) showed an IC50 [1] of 21 µM.
COc1cc(NC(C)CCCN2C(=O)[C@H](C(C)C)NC23CCCC3)c2ncccc2c1 (some centres not stated) showed an IC50 ([1]; Pneumocystis carinii, 72 h) of 23 µM and an IC50 [2] of over 50 µM.
In the case of COc1cc(NC(C)CCCN2C(=O)[C@H](C(C)C)NC23CCCCCC3)c2ncccc2c1 (some centres not stated), the half-life [3] is reported as over 240 h, the IC50 ([1]; Pneumocystis carinii, 72 h) is reported as 6 µM and the IC50 [2] is reported as 8.89 µM.
COc1cc(NC(C)CCCN2C(=O)C(Cc3ccccc3)NC2c2ccccc2C)c2ncccc2c1 (stereo in doubt; 2m2) showed an IC50 ([1]; Pneumocystis carinii, 72 h) of 13 µM.
Compound COc1cc(NC(C)CCCN2C(=O)[C@H](C(C)C)NC2(C)C)c2ncccc2c1 (some centres not stated) has an IC50 ([1]; Pneumocystis carinii, 72 h) of 40 µM and an IC50 [2] of over 50 µM.
With COc1cc(NC(C)CCCN2C(=O)[C@H](Cc3ccccc3)NC2(C)C)c2ncccc2c1 (some centres not stated) the IC50 ([1]; Pneumocystis carinii, 72 h) was 32 µM and the IC50 [2] was over 50 µM.
COc1cc(NC(C)CCCN2C(=O)[C@H](CC(C)C)NC23CCCCCC3)c2ncccc2c1 (some centres not stated) gave an IC50 ([1]; Pneumocystis carinii, 72 h) of 4.1 µM and an IC50 [2] of 2.63 µM.
COc1cc(NC(C)CCCN2C(=O)CNC2(C)C)c2ncccc2c1 (configuration not stated) gave an IC50 ([1]; Pneumocystis carinii, 72 h) of 23 µM and an IC50 [2] of 9.08 µM.
Compound COc1cc(NC(C)CCCN2C(=O)CNC23CCCCC3)c2ncccc2c1 (configuration not stated) has an IC50 ([1]; Pneumocystis carinii, 72 h) of 43 µM and an IC50 [2] of over 50 µM.
COc1cc(NC(C)CCCN2C(=O)[C@H](C(C)C)NC23CCCCC3)c2ncccc2c1 (some centres not stated) showed an IC50 ([1]; Pneumocystis carinii, 72 h) of 26 µM and an IC50 [2] of over 50 µM.
Compound COc1cc(NC(C)CCCN2C(=O)[C@H](Cc3ccccc3)NC23CCCC3)c2ncccc2c1 (some centres not stated) has an IC50 ([1]; Pneumocystis carinii, 72 h) of 12 µM and an IC50 [2] of over 50 µM.
COc1cc(NC(C)CCCN2C(=O)[C@H](C)NC2(C)C)c2ncccc2c1 (some centres not stated) showed an IC50 ([1]; Pneumocystis carinii, 72 h) of 226 µM and an IC50 [2] of over 50 µM.
In the case of COc1cc(NC(C)CCCN2C(=O)[C@H](C)NC23CCC(C)CC3)c2ncccc2c1 (some centres not stated), the IC50 ([1]; Pneumocystis carinii, 72 h) is reported as 23 µM.
With COc1cc(NC(C)CCCN2C(=O)[C@H](C)NC23CCCCCC3)c2ncccc2c1 (some centres not stated) the IC50 ([1]; Pneumocystis carinii, 72 h) was 1.9 µM and the IC50 [2] was 2.42 µM.
With COc1cc(NC(C)CCCN)c2ncccc2c1 (configuration not stated) [PRIMAQUINE] the IC50 ([1]; Pneumocystis carinii, 72 h) was 2.5 µM.
